From PubChem BioAssay
A selection: hits, their analogues and other compounds. The true share with any hit is near 3.4%.
PKD1 kinase inh = inhibitors of human PKD1 kinase, biochemical, fluorescence polarization. Serine/threonine-protein kinase D1 (Homo sapiens), Q15139. PKD1 kinase fluorescence polarization assay. inhibition, % (concentration not given with the values). actives 0.056% (n = 200,000). AID 797, 2007; in the data active = inhibition above about 50%
Cl transport mod = KCC2 cotransporter modulators, thallium flux, primary screen, cell-based, HEK293 KCC2, FluoZin-2 fluorescence, MLSMR | Solute carrier family 12 member 5 (Homo sapiens), Q9H2X9 | KCC2 cells, thallium flux FluoZin-2 fluorescence | B-score of Tl+ flux slope (higher = more flux/activation; lower = inhibition) at 10 µM | actives 2.2% (n = 190,000) | AID 1456, 2008;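 active = thallium flux slope and its plate-corrected score both differing from the plate sample mean at a set confidence after two filtering rounds, in either direction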;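 note: slope of fluorescence scaled to starting intensity during 10 to 20 s after thallium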
Mdm2 ligase inh = MDM2-luciferase reporter signal enhancers, primary screen, MDM2 E3 ligase inhibitor project, cell-based, luminescence, 1536-well. cell-based MDM2 ubiquitination luciferase reporter, 2 h; 0 = plate control, 100 = twice control, blank-subtracted. E3 ubiquitin-protein ligase Mdm2 (Homo sapiens), Q00987. AID 1230, 2008. signal enhancement, % at 5 µM. actives 0.11% (n = 210,000);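 active = signal enhancement of 30% or more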;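 note: luminescence tracks abundance of the self-degrading MDM2-luciferase fusion protein; higher signal means inhibition of MDM2 E3 ligase activity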
Target sequence (Q00987 whole entry, looked up, the tested form may be a part): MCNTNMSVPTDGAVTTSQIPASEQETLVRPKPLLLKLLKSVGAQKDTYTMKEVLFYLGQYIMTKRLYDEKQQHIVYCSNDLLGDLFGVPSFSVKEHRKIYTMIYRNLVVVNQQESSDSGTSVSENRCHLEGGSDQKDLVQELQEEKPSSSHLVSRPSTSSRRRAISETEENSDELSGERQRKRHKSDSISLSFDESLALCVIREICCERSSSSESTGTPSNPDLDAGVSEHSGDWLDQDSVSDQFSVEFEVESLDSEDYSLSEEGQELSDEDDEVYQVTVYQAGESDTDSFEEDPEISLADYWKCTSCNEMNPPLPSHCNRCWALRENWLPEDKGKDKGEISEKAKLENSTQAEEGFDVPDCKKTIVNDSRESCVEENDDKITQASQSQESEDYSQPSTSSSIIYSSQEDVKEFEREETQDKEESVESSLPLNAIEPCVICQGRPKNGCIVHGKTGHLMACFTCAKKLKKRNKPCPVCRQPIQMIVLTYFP
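Assay system: mammalian cells stably expressing self-ubiquitinating, self-degrading MDM2 E3–luciferase fusion. Quantity: 2000 cells in each well. Medium: DMEM culture medium. Compound dosing: single-point 5 µM. Timing: cell settling 4 h, compound treatment 2 h, both 37 °C. Technique: luciferase luminescence. Read-out basis: percent signal gain over controls, blank-subtracted. Benchmarks: plate controls and plate blanks.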
ROMK mod = ROMK potassium channel modulators, primary screen, cell-based, thallium flux, MLSMR library. ATP-sensitive inward rectifier potassium channel 1 (Homo sapiens), P48048. Tet-inducible ROMK, thallium flux fluorescence; actives lie on both sides. B-score at 10 µM. actives 2% (n = 130,000);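 active = signal ratio slope over the read window, or its plate-corrected B-score, at least 3 SD from the plate mean, either direction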;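 note: B-score of the F/F0 ratio slope over 7 to 12 s after thallium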
p97 ATPase inh = inhibitors of human p97 ATPase, primary screen, biochemical | inhibition, % at 8 µM | actives 0.42% (n = 220,000) | Transitional endoplasmic reticulum ATPase (Homo sapiens), P55072 | recombinant p97 ATPase, Kinase-Glo ATP luminescence, 3 h; in the data active = inhibition above about 15%;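 note: 0% = DMSO vehicle and 100% = wells lacking enzyme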
DTT redox prof = compounds producing H2O2 with reducing agent – biochemical, NIH compound library profiling, artefact control for MLSCN library redox annotation, primary screen | actives 0.03% (n = 200,000) | activation, % at 10 µM | DTT-dependent redox cycling H2O2, phenol red/HRP absorbance; 100% = 100 µM peroxide control, 0% = buffer;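 active = activation of at least 50% relative to the plate's high and low controls in the primary single-dose screen; inactive = activation below 50%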;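 note: compound incubated with DTT at 0.8 mM final as the reducing agent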
Numbers without * were called inactive; i = inactive; · = not tested or not shown.

SMILES	PKD1 kinase inh	Cl transport mod	Mdm2 ligase inh	ROMK mod	p97 ATPase inh	DTT redox prof
O=C(O)c1cccc(-n2cccc2/C=C2/NC(=O)N(c3cccc(Cl)c3)C2=O)c1	·	-1.7	-4	0.025	10	·
Cc1cc(C)n(C(=O)/C(C#N)=N\Nc2ccccc2[N+](=O)[O-])n1	-1	0.62	-20	0.73	-1	0
CN(C)CCCC(C)(O)C(C)(C)c1ccccc1 (centres undefined)	-2	·	-18	0.44	15*	0
O=C(Cc1ccc(F)cc1)Nc1cccc2cccnc12	-6	-1.3	-11	·	-4	0
CCN(CCNC(=O)CS(=O)(=O)Cc1nc(-c2cccc(OC)c2)oc1C)c1ccccc1	8	-0.78	-2	·	0	1
COc1ccc(C(=O)NC(=S)NCc2cccnc2)cc1Br	4	1	-3	·	1	0
Cc1nn(C)cc1-c1n[nH]c(=S)n1-c1ccc(F)cc1	-5	0.57	7	1.6	-3	0
CC(C)(C)C(=O)NC(=S)N1CCCC1	-10	0.47	12	-0.15	-5	3
Cc1ccc(-n2[nH]c(C)c(C=Nc3cc(C)ccn3)c2=O)cc1	-4	4.2*	-8	-0.0061	-35	1
CC(C)CC(=O)Nc1ccc(N2CCN(S(C)(=O)=O)CC2)cc1	-7	0.27	-2	0.23	2	0
Cc1cc(F)ccc1N1CCC(N2CCN(C(C)C)C(CCO)C2)CC1 (centres undefined)	-4	1.2	-9	0.99	1	0
Cc1cc(N=NC(=O)c2ccccc2O)c2ccccc2c1O	-4	-3.5*	-12	-1.2	8	2
CC1=C/C(=N\NC(=S)Nc2cccnc2)CC(C)(C)C1	1	16*	-92	3*	-4	-2
Cc1ccsc1/C=C1\SC(N)=NC1=O	5	0.015	-9	-0.43	-3	-5
CCOC(=S)NC(=O)c1sc2ccccc2c1Cl	0	74*	-8	·	1	0
Cc1cccc2nc(CSc3nc4ccc([N+](=O)[O-])cc4[nH]3)c(Br)n12	-10	-2.4	1	·	2	1
COc1ccc2c(c1)[nH]c1c(N3CCN(Cc4ccc5c(c4)OCO5)CC3)ncnc12	-53	·	-21	-1.7	7	0
Cc1ccc(S(=O)(=O)NCc2cn3c(C)csc3n2)cc1	-7	-0.038	-4	·	-2	3
NNC(=O)c1cccc(COc2ccccc2Br)c1	-1	-0.47	17	·	2	-8
N#CC1=C(N)NC(SCc2ccccc2)=C(C#N)C12CCCC2	-3	-1.6	-88	-1.1	-4	0
Cc1cc(C)c2nc(N3CCC(C(=O)NCCCN4CC(C)CC(C)C4)CC3)sc2c1 (centres undefined)	-3	-1.6	-35	-2.5*	-4	0
CCCCc1nc(SCCOC)c2c(=O)n(C)c(=O)n(C)c2n1	-6	-0.99	-10	1.8	2	-1
O=C1c2ccccc2NC(c2ccc(-c3ccc(Br)cc3)o2)N1O (centres undefined)	2	8.6*	-28	·	7	-4
CCCN1C(=O)/C(=C/c2c(N3CCNC(=O)C3CC(=O)OC)nc3c(C)cccn3c2=O)SC1=S (centres undefined)	·	i	-20	·	15*	·
COc1ccccc1NC(=O)C(=O)NNC(=O)c1ccco1	-2	8.3*	-3	1.8	9	-2
SMILES	PKD1 kinase inh	Cl transport mod	Mdm2 ligase inh	ROMK mod	p97 ATPase inh	DTT redox prof
Cc1cccc(C(=O)NC(=S)NNC(=O)c2ccccc2Cl)c1	-11	40*	13	·	2	0
O=C(NCCc1ccc(Cl)cc1)C1CCC(=O)N1Cc1ccccc1Cl (centres undefined)	-4	0.2	-12	·	1	2
CCCOc1cccc(C(=O)NC(=S)Nc2cccc(C(F)(F)F)c2)c1	-8	11*	-20	·	-2	-17
CCn1ncc([C@@H]2C[C@H]3CN(Cc4cccc(Cl)c4)C(=O)[C@]34CCCN24)c1C	-1	·	-27	-0.36	4	1
C=CCn1c(SCC(=O)Nc2nnc(C)s2)nnc1-c1cccnc1	-7	·	-1	-0.34	-1	0
Cc1cc(C)nc(S/C=C/C(=O)c2ccccc2F)n1	·	-0.47	39*	·	-10	·
CN1CCc2c(sc(NC(=O)c3ccc(S(=O)(=O)N4CCc5ccccc54)cc3)c2C(N)=O)C1	·	0.11	-4	0.81	15*	·
COc1ccccc1-c1nnc(Nc2nc3c(OC)cccc3s2)o1	0	4.1*	39*	2.4*	1	0
CC(C)Oc1ccc(C(=O)NC(=S)N2CCOCC2)cc1	1	0.93	53*	-0.53	7	0
CCOC(=O)CSc1nc2c(c(=O)[nH]c(=O)n2C)n1C/C=C(/C)Cl	8	-0.033	-57	·	4	-1
COc1ccccc1C1C=C(c2ccc(Cl)cc2)Nc2nc(N3C(=O)CCC3=O)nn21 (centres undefined)	-5	·	-2	-6*	-5	0
Cn1c(C(=O)NCCCN2CCCC2=O)cc2c(=O)n(C)c3ccccc3c21	8	·	-12	·	-5	-1
O=C(N/N=C/c1ccc2cccc(OCc3ccccc3)c2n1)c1ccc(Br)cc1	3	11*	-8	0.9	0	-5
N#Cc1c2ccc(O)cc2n2ccccc12	13	-4.2*	-33	-4.7*	7	0
O=C(Cn1cnc2c(nnn2Cc2ccc(Cl)cc2)c1=O)NCC1CCCO1 (centres undefined)	5	-0.67	11	0.22	4	1
COc1ccc(C(=O)N/N=C/c2ccc3cccc(OCc4ccccc4)c3n2)cc1	-3	4.1*	-29	-0.094	4	-5
O=C(N/N=C1\CC2CC=CC12)c1ccccc1Cl (centres undefined)	-6	0.35	3	-0.12	2	0
Cc1ccccc1OC(=O)n1c(=S)oc2cc(Cl)ccc21	-9	2.6*	2	1.2	4	1
CCOc1c(Br)cc(CNc2ccc3c(c2)OCCO3)cc1OC	0	-0.29	-48	3.4	1	-2
C[C@H]1CC[C@H]2C(=O)N3[C@H](c4ccccc4Br)[C@@H](C)CC[C@H]3C(=O)N2[C@@H]1c1ccccc1Br	-5	4.4*	·	-4.3*	8	1
CCN(CC)C(=O)CN1CCN(c2ncccn2)CC1	0	0.43	53*	0.56	5	2
N#Cc1cc2c(nc1SCc1ccccc1)CCCCC2	-1	0.29	-9	·	2	1
COc1ccc(/C=C/C(=O)NC(=S)NNC(=O)c2ccco2)cc1	1	11*	1	0.8	4	1
COC(=O)c1ccc(Cn2cc(C(F)(F)F)cc([N+](=O)[O-])c2=O)cc1	-7	-0.035	-5	0.58	3	-2
